In ChEMBL document CHEMBL1128747, “Phosphinic acid analogues of GABA. 1. New potent and selective GABAB agonists” (J Med Chem, 1995):
pIC50: −log10 of the molar value.

Columns and labels:
GABA B receptor [1] = molecular target: T1, GABA B receptor (Rattus norvegicus, UniProt O88871+Q9Z0U4); experiment: (§1) Inhibition of [3H]CGP-27492 binding to Gamma-aminobutyric acid type B receptor of rat cortex
How it was run: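 Displacement of [3H]CGP27492 from rat cerebral cortex membranes, in triplicate. Nonspecific binding defined with 10 µM (R)-(-)-baclofen. IC50 obtained by computer curve fitting to a single-site model.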

[2] = molecular target: T2, Adenosine receptor A1 (Homo sapiens) (UniProt P30542); experiment: Inhibition of [3H]- N-6-CA binding to Adenosine A1 receptor at 10e-5 M
T2 sequence (whole entry): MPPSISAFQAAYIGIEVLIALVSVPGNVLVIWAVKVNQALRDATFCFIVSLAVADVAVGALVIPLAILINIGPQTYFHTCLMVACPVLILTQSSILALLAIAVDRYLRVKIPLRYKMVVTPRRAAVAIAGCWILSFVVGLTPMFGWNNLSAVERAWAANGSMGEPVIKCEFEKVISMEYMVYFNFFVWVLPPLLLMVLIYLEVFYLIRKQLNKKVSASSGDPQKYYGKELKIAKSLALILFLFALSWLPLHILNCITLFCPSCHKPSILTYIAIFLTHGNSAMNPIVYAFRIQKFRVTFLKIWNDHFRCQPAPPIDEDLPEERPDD

[3] = Inhibition of [3H]- 5-HT binding to 5-hydroxytryptamine 1 receptor at 10e-5 M
[4] = molecular target: Muscarinic acetylcholine receptor (Homo sapiens) (UniProt P20309+P08173+P11229+P08172+P08912); experiment: Inhibition of [3H]CMD binding to muscarinic ACh receptor at 10e-5 M; format: protein assay
Rattus norvegicus [5] = experiment: Deterioration of rotarod performance of rats 0.5-1 hour after subcutaneous administration of compound; format: functional, organism-based
How it was run: (§2)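 Male Sprague-Dawley rats (120-140 g), eight per dose. Compound is dissolved in water and given orally (5 mL/kg) or subcutaneously into the neck (2 mL/kg). Rats are pre-trained to stay 300 s on an 11 rpm, 6 cm cylinder. Time on the rod (maximum 300 s) is recorded at 0.5-1 h after sc or 1.5-2 h after po dosing. EC50 is the dose in µmol/kg at which 50% fall off within ≤150 s, estimated by Probit.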

[6] = molecular target: Adrenergic receptor alpha-1 (Homo sapiens) (UniProt P35348+P25100+P35368); experiment: Inhibition [3H]- prazosin binding to Alpha-1 adrenergic receptor at 10e-5 M; format: protein assay
[7] = molecular target: Serotonin 3 (5-HT3) receptor (Homo sapiens) (UniProt P46098+A5X5Y0+O95264+Q70Z44+Q8WXA8); experiment: Inhibition of [3H]- BRL 43 694 binding to 5-hydroxytryptamine 3 receptor at 10e-5 M; format: protein-complex assay
[8] = molecular target: T3, Serotonin 2 (5-HT2) receptor (Homo sapiens) (UniProt P41595+P28223+P28335); experiment: Ketanserin binding to 5-hydroxytryptamine 2 receptor at 10e-5 M; format: protein assay
[9] = molecular target: T4, GABA-A receptor; anion channel (Homo sapiens) (UniProt P14867+P47870+P18507+P28472+P48169+Q99928+Q9UN88+P34903+O00591+O14764+Q8N1C3+P18505+P78334+P47869+P31644+Q16445); experiment: Inhibition of [3H]- flunitrazepam binding to GABA-A benzodiazepine receptor at 10e-5 M; format: protein-complex assay
[10] = The compound was tested for blockade of the monosynaptic reflexes in the hemisected neonatal spinal cord; format: functional, Rattus norvegicus
[11] = tested on: GABA-A receptor; anion channel; experiment: Inhibition of [3H]muscimol binding to GABA-A receptor of rat cortex; format: tissue-based; conditions: for pIC50: read-out: IC50
Rattus norvegicus [12] = species: Rattus norvegicus; experiment: The compound was tested for inhibition of release of [3H]GABA from rat cortical slices after electrical stimulation.; format: functional
[13] = molecular target: Adrenergic receptor alpha-2 (Homo sapiens) (UniProt P08913+P18825+P18089); experiment: Inhibition of [3H]- clonidine binding to Alpha-2 adrenergic receptor at 10e-5 M; format: protein assay
[14] = molecular target: Histamine H1 receptor (Homo sapiens) (UniProt P35367); experiment: Inhibition of [3H]- doxepine binding to histamine 1 receptor at 10e-5 M
Chain of Histamine H1 receptor (Homo sapiens) (P35367 whole entry): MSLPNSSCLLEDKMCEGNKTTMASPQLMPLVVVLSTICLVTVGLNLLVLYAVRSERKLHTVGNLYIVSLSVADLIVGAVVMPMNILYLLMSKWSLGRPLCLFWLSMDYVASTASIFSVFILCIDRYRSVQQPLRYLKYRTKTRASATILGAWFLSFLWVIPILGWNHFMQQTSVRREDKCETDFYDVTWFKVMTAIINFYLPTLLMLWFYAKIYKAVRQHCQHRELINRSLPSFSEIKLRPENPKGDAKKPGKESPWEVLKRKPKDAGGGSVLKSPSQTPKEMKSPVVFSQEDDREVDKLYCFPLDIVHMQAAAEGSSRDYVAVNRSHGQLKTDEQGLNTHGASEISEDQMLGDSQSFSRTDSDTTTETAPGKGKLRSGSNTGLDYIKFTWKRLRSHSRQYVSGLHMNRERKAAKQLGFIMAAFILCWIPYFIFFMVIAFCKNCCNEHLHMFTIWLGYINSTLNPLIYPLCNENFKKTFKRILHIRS

[15] = molecular target: Mu-type opioid receptor (Homo sapiens) (UniProt P35372); experiment: Inhibition of [3H]- naloxone binding to mu-opiate receptor at 10e-5 M
Chain of Mu-type opioid receptor (Homo sapiens) (P35372 whole entry): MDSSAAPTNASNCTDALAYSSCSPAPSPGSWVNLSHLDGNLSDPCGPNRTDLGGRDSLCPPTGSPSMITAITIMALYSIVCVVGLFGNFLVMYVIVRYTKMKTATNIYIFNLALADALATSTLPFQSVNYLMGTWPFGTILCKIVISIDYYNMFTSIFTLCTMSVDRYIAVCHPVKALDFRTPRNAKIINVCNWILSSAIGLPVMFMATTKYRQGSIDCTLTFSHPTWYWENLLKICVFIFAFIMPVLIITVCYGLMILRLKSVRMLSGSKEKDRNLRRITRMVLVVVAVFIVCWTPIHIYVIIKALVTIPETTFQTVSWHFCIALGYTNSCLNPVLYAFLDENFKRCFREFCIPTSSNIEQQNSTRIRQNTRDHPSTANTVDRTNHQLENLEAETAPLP

[16] = molecular target: T4, GABA-A receptor; anion channel (Homo sapiens); experiment: Inhibition of [3H]- muscimol binding to Gamma-aminobutyric acid A (GABA-A) receptor at 10e-5 M; format: protein-complex assay
[17] = molecular target: Substance-P receptor (Homo sapiens) (UniProt P25103); experiment: Inhibition of [3H]-substance P binding to Tachykinin receptor 1 at 10e-5 M
[18] = molecular target: T5, Adrenergic receptor beta (Homo sapiens) (UniProt P08588+P07550+P13945); experiment: Inhibition of [3H]- DHA binding to Beta adrenergic receptor; format: protein assay; conditions: concentration not given here
GABA-B receptor [19] = molecular target: T6, GABA-B receptor (Homo sapiens, UniProt O75899+Q9UBS5); experiment: Inhibition of [3H]CGP-27492 binding to cat Gamma-aminobutyric acid type B receptor; format: protein-complex assay, Felis catus; conditions: target entry is the homologue from another species
T6 sequence (Q9UBS5 whole entry): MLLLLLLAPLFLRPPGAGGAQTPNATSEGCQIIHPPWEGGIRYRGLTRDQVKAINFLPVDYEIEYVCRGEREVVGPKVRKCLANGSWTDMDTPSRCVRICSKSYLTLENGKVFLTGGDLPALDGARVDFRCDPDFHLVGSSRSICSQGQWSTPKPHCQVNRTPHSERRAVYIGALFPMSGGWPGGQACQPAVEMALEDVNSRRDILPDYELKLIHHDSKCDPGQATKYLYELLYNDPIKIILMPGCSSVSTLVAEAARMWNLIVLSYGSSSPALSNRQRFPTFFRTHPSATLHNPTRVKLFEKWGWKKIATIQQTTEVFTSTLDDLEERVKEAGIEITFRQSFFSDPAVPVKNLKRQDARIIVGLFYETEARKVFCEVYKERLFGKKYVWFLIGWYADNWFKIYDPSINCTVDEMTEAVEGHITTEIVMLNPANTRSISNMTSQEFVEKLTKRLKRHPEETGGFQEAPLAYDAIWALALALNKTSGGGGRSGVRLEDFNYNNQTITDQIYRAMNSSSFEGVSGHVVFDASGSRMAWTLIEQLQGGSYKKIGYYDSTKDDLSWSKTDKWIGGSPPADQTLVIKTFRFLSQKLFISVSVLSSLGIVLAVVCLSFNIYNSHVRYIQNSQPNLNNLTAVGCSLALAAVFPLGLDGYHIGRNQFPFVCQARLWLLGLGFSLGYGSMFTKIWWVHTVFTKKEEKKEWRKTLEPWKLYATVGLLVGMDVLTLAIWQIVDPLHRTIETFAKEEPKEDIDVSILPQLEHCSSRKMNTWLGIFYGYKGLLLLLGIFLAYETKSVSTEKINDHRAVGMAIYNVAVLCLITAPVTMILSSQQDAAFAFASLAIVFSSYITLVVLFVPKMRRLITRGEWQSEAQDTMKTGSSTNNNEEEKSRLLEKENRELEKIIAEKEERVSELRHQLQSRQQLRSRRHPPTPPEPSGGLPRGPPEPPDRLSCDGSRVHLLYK
T6 sequence (O75899 whole entry): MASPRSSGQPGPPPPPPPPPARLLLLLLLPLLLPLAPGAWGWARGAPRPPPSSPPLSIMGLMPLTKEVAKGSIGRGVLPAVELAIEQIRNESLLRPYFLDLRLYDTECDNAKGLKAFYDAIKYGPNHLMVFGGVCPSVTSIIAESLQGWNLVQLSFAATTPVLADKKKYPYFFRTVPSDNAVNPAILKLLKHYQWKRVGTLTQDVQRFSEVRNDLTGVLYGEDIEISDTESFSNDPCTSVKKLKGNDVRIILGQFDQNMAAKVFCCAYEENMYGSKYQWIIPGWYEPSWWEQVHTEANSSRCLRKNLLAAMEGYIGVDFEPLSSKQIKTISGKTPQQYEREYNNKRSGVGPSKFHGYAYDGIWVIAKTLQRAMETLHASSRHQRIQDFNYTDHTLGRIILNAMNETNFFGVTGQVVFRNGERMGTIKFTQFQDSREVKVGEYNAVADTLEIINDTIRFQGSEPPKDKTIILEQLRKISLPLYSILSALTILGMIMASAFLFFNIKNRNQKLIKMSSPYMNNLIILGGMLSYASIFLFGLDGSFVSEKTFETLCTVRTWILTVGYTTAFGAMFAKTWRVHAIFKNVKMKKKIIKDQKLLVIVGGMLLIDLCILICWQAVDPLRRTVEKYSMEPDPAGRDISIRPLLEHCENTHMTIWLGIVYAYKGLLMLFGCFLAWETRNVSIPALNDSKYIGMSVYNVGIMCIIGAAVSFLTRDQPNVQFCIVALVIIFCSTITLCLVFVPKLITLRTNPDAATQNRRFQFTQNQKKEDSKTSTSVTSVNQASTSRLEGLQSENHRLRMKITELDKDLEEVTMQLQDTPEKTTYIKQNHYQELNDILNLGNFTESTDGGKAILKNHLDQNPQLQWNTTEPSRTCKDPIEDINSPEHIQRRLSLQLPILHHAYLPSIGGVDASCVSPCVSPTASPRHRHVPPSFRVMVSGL

GABA-B receptor [20] = molecular target: T6, GABA-B receptor; experiment: Inhibition of [3H]-baclofen binding to Gamma-aminobutyric acid type B receptor of cat cerebellum; format: tissue-based, Felis catus; conditions: target entry is the homologue from another species
GABA B receptor [21] = molecular target: T1, GABA B receptor; experiment: as §1; remark: listed apart in the source
[22] = molecular target: T5, Adrenergic receptor beta (Homo sapiens); experiment: Inhibition of [3H]- DHA binding to Beta adrenergic receptor at 10e-5 M; format: protein assay
[23] = molecular target: T3, Serotonin 2 (5-HT2) receptor (Homo sapiens); experiment: Inhibition of [3H]ketanserin binding to 5-hydroxytryptamine 2 receptor at 10e-5 M; format: protein assay
Rattus norvegicus [24] = experiment: Deterioration of rotarod performance of rats 1.2 hour after subcutaneous administration of compound; format: functional, organism-based
Rattus norvegicus [25] = experiment: Deterioration of rotarod performance of rats 1-2 hour after peroral administration of compound; format: functional, organism-based; how it was run: as §2
GABA-B receptor [26] = molecular target: T6, GABA-B receptor; experiment: Inhibition of [3H]baclofen binding to Gamma-aminobutyric acid type B receptor of cat cerebellum; format: tissue-based, Felis catus; conditions: target entry is the homologue from another species
How it was run: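 Cat cerebellar synaptosomal membranes (200-300 µg protein), prepared by sucrose density gradient, lysis, freezing and repeated washes. […] Stopped by centrifugation and pellet counted. Run in triplicate. Nonspecific binding with 10 µM (R)-(-)-baclofen. IC50 from single-site curve fit.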

Rattus norvegicus [27] = experiment: Deterioration of rotarod performance of rats 1-2 hour after subcutaneous administration of compound; format: functional, organism-based
[28] = molecular target: GABA-B receptor (Homo sapiens) (UniProt Q9UBS5+O75899); experiment: Inhibition of [3H]baclofen binding to Gamma-aminobutyric acid type B receptor of cat cerebellum at 10e-5 M; format: tissue-based; conditions: Felis catus, target entry is the homologue from another species

T1 sequence (Q9Z0U4 whole entry): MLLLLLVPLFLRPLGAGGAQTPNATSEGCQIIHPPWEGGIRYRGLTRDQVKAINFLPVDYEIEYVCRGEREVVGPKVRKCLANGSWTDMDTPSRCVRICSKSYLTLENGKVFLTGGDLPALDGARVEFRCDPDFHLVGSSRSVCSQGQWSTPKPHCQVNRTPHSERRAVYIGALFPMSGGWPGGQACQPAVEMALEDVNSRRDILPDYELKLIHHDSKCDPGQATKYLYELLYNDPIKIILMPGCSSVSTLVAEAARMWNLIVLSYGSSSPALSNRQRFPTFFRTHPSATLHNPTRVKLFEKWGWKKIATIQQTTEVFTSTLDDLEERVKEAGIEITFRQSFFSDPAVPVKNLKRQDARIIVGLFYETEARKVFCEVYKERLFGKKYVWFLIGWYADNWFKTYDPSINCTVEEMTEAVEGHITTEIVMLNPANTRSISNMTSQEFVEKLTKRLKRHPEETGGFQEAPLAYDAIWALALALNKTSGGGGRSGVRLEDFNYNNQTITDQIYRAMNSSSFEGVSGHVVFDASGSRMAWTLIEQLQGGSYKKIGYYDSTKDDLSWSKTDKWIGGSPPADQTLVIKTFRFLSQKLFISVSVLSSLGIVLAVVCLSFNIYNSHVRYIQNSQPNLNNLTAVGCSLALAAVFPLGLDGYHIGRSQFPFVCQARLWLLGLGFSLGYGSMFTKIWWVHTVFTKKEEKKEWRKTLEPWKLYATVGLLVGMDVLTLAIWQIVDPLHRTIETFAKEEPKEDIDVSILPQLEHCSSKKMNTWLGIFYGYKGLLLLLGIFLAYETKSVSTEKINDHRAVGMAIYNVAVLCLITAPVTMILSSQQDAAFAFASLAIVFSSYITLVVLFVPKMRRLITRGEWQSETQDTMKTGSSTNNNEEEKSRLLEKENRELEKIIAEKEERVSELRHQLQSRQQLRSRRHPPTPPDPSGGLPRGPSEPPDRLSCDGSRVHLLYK
T1 sequence (O88871 whole entry): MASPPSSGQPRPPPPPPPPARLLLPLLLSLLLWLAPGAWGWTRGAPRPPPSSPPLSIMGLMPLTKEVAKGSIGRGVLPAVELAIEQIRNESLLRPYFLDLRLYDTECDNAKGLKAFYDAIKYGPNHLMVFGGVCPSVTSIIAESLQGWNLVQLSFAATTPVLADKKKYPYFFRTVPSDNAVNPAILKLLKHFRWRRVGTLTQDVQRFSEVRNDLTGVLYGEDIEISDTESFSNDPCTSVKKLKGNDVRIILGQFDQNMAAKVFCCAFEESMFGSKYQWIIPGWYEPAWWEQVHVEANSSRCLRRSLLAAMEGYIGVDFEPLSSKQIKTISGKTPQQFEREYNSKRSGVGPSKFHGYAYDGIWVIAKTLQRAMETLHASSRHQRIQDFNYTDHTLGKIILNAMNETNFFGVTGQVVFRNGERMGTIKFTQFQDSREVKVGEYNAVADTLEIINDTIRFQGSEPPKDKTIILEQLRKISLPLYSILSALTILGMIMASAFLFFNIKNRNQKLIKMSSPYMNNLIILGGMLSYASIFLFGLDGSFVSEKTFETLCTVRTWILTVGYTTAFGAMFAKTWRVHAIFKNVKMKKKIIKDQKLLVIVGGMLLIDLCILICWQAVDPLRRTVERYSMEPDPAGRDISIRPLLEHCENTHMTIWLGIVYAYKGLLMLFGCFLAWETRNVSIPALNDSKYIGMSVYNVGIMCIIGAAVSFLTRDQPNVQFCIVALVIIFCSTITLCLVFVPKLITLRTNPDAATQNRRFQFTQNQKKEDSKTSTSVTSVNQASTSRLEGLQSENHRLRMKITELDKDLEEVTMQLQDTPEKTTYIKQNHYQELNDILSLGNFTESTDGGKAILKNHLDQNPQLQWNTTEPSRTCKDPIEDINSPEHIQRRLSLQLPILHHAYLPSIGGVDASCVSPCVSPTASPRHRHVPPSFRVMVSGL

CP(=O)(O)C(O)CCN (centres undefined)
pIC50 (GABA B receptor [1]): 5.94

CP(=O)(O)C(CCN)C(F)(F)F (centres undefined)
pIC50 (GABA B receptor [1]): 4.17

CP(=O)(O)CCCN
inhibition [2]: 6%
inhibition [3]: 46%
inhibition [4]: 0%
EC50 (Rattus norvegicus [5]): 2 µM/kg
inhibition [6]: 6%
inhibition [7]: 0%
inhibition [8]: 0%
inhibition [9]: 0%
pIC50 [10]: 7.30
IC50 [11]: Not Active
pIC50 (Rattus norvegicus [12]): 6.35
inhibition [13]: 9%
inhibition [14]: 30%
inhibition [15]: 0%
inhibition [16]: 0%
inhibition [17]: 2%
inhibition [18]: 0%

CC(CCN)P(C)(=O)O (centres undefined)
pIC50 (GABA-B receptor [19]): 6.78
pIC50 (GABA B receptor [1]): 6.85

NCCC[PH](=O)O
inhibition [2]: 2%
inhibition [3]: 13%
inhibition [4]: 27%
EC50 (Rattus norvegicus [5]): > 813 µM/kg
inhibition [6]: 16%
pIC50 (GABA-B receptor [20]): 8.62
pIC50 (GABA B receptor [21]): 8.27
inhibition [9]: 24%
pIC50 [10]: 4.22
pIC50 [11]: 5.77
inhibition [22]: 0%
pIC50 (Rattus norvegicus [12]): 6.97
inhibition [23]: 0%
inhibition [14]: 0%
inhibition [15]: 0%
inhibition [16]: 65%
inhibition [17]: 9%

CCC(CCN)P(C)(=O)O (centres undefined)
pIC50 (GABA B receptor [1]): 4.73

NCC(O)CP(=O)(O)C(F)F (centres undefined)
pIC50 (GABA B receptor [1]): 6.67

NCCCP(=O)(O)CO
pIC50 (GABA B receptor [1]): 5.98

CP(=O)(O)/C=C\CN
pIC50 (GABA B receptor [1]): 4.78

CCP(=O)(O)CCCN
pIC50 (GABA-B receptor [20]): 5.87
pIC50 (GABA B receptor [21]): 5.70
IC50 [11]: Not Active

NCCCP(=O)(O)C(F)F
EC50 (Rattus norvegicus [5]): 22 µM/kg
pIC50 (Rattus norvegicus [12]): 4.97
pIC50 (GABA B receptor [1]): 7.05

NC[C@H](CC(=O)O)c1ccc(Cl)cc1 [ARBACLOFEN]
EC50 (Rattus norvegicus [5]): 9 µM/kg
pIC50 [10]: 6.49
pIC50 [11]: 3.02
pIC50 (Rattus norvegicus [12]): 6.48
EC50 (Rattus norvegicus [24]): 16 µM/kg

CP(=O)(O)CC(O)CN (centres undefined)
pIC50 (GABA-B receptor [19]): 7.54
pIC50 (GABA B receptor [1]): 7.11

NC[C@@H](CC(=O)O)c1ccc(Cl)cc1
EC50 (Rattus norvegicus [5]): > 200 µM/kg
pIC50 [11]: 2.81
pIC50 (Rattus norvegicus [12]): 3.67
EC50 (Rattus norvegicus [25]): > 200 µM/kg

NCC(C[PH](=O)O)c1ccc(F)cc1 (centres undefined)
pIC50 (GABA-B receptor [26]): 6.44

CP(=O)(O)C[C@H](O)CN
EC50 (Rattus norvegicus [27]): 135 µM/kg
EC50 (Rattus norvegicus [5]): 13 µM/kg
pIC50 [10]: 6.37
pIC50 (Rattus norvegicus [12]): 6.22
pIC50 (GABA B receptor [1]): 6.82

NCC(C[PH](=O)O)c1ccc(Cl)cc1 (centres undefined)
EC50 (Rattus norvegicus [5]): 19 µM/kg
pIC50 (GABA-B receptor [26]): 7.41

NCC(O)(C[PH](=O)O)c1ccc(Cl)cc1 (centres undefined)
pIC50 (GABA B receptor [1]): 7.19

NCC(O)C[PH](=O)O (centres undefined)
pIC50 (GABA-B receptor [20]): 7.74

NCCC(c1ccccc1)[PH](=O)O (centres undefined)
inhibition [28]: 10%

NCC(C[PH](=O)O)c1ccccc1 (centres undefined)
pIC50 (GABA-B receptor [26]): 6.06

NCC(CC(=O)O)c1ccc(Cl)cc1 (racemic) [BACLOFEN]
EC50 (Rattus norvegicus [27]): 52 µM/kg
EC50 (Rattus norvegicus [5]): 24 µM/kg
pIC50 [11]: 2.98

CP(=O)(O)C[C@@H](O)CN
inhibition [2]: 16%
inhibition [3]: 7%
inhibition [4]: 0%
EC50 (Rattus norvegicus [27]): 36 µM/kg
EC50 (Rattus norvegicus [5]): 2 µM/kg
inhibition [6]: 0%
inhibition [7]: 0%
inhibition [9]: 0%
pIC50 [10]: 6.79
pIC50 (Rattus norvegicus [12]): 6.40
inhibition [13]: 0%
pIC50 (GABA B receptor [1]): 7.35
inhibition [23]: 36%
inhibition [14]: 22%
inhibition [15]: 0%
inhibition [16]: 0%
inhibition [17]: 7%
inhibition [18]: 9%

NCCCP(=O)(O)O
pIC50 (GABA B receptor [1]): 5.17

CP(=O)(O)/C=C/CN
pIC50 (GABA B receptor [1]): 6.18
